According to ChEMBL document CHEMBL1122264, “Synthesis and biological properties of thiophene ring analogues of mianserin” (J Med Chem, 1983):
Activity calls are given as the source filed them.

Experiments:
Mus musculus [1] = assay: In vivo Antagonism (ip) of 0.1 mg/kg clonidine-induced analgesia (po) determined in phenylquinone-induced writhing assay at a dose of 30 mg/kg dose; the ratio is 4/10; type: functional, organism-based
Outline: (§1)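 Male mice (18–22 g) receive the test substance ip, then clonidine 0.1 mg/kg po 30 min later. Phenylquinone is given ip 20 min after clonidine. Mice writhing 5–15 min after phenylquinone count as reactors. The result is the number of mice, out of n = 10 per experiment, in which clonidine analgesia is reversed.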

[2] = biological target: T1, Cerebral cortex alpha adrenergic receptor (Bos taurus, UniProt Q28838+P18130); assay: In vitro binding affinity towards alpha-adrenoceptor of calf cortex membrane Site B using [3H]-clonidine
T1 sequence (Q28838 whole entry): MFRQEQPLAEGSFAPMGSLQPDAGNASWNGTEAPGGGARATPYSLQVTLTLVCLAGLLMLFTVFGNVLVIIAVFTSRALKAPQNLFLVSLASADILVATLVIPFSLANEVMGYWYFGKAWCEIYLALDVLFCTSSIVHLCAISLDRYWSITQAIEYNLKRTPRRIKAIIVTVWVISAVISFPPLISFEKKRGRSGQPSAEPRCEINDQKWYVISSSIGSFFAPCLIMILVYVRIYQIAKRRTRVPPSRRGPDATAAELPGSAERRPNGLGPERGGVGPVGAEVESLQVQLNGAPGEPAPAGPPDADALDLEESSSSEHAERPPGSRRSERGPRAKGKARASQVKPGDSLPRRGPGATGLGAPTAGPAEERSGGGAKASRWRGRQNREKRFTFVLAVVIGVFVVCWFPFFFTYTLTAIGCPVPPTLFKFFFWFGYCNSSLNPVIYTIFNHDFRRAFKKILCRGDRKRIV
T1 sequence (P18130 whole entry): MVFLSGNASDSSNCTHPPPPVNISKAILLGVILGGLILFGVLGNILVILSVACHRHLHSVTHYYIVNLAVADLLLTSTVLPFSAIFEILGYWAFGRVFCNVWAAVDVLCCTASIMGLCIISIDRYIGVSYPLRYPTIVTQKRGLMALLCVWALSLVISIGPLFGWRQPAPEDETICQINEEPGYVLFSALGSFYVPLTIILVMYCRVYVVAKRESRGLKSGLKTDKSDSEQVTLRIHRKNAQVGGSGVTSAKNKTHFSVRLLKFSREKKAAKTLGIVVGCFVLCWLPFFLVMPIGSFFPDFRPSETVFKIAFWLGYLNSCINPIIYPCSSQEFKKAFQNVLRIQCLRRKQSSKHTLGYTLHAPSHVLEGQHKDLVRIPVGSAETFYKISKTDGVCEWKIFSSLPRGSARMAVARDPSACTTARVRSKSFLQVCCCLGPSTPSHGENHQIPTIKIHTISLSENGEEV

Rattus norvegicus [3] = assay: In vivo determination of MHPG-SO4 level in rat whole brain at a dose 10 mg/kg intraperitoneal administration; type: functional
Outline: (§2)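 Rats, five per experiment, receive test agent ip as a corn starch suspension and are sacrificed 2 h later. Whole-brain MHPG-SO4 (μg/g) is measured by the Meek and Neff procedure and expressed as a percentage of control, ± SE.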

Histamine H2 receptor = Histamine H2 receptor (Cavia porcellus, UniProt P47747); assay: In vitro antihistamine activity by activation of 4-methylhistamine mediated by Histamine H2 receptor; type: functional
Rattus norvegicus [4] = assay: In vivo determination of MHPG-SO4 level in rat whole brain at a dose 30 mg/kg ip administration (5 rats); type: functional; settings: route intraperitoneal
Outline: (§3)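 Rats were given the test agent or vehicle ip as a suspension in corn starch. They were killed 2 h later, and MHPG-SO₄ was measured in whole brain in μg/g ± SE and as % of vehicle control. Five rats were used per experiment.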

[5] = biological target: Adrenergic receptor alpha; assay: In vitro binding affinity towards alpha-adreno ceptor of rat forebrain using [3H]prazosin
Outline: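 Rat forebrain membranes, [3H]prazosin binding by the Greengrass and Bremner procedure, with ascorbic acid omitted from the incubation medium. Drugs are tested in triplicate over a wide concentration range in a single experiment.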

Rattus norvegicus [6] = assay: In vivo determination of MHPG-SO4 level in rat whole brain at a dose 20 mg/kg ip administration (5 rats); type: functional; settings: route intraperitoneal; outline: as §2
Rattus norvegicus [7] = assay: In vivo determination of MHPG-SO4 level in rat whole brain at a dose 20 mg/kg intraperitoneal administration; type: functional; outline: as §2
Rattus norvegicus [8] = assay: In vivo determination of MHPG-SO4 level in rat whole brain at a dose 3 0 mg/kg ip administration; type: functional; settings: route intraperitoneal; outline: as §2
Mus musculus [9] = species: Mus musculus; assay: Antidepressant potential (duration) by using the behavioral despair model; type: functional
[10] = biological target: serotonin (5-HT) receptor (Bos taurus)
Rattus norvegicus [11] = assay: In vivo determination of MHPG-SO4 level in rat whole brain at a dose 10 mg/kg ip administration (5 rats); type: functional; settings: route intraperitoneal; outline: as §2
[12] = biological target: T1, Cerebral cortex alpha adrenergic receptor; assay: In vitro binding affinity towards alpha-adrenoceptor of calf cortex membrane Site A using [3H]clonidine
[13] = (§4) In vitro antihistamine activity, by activation of guinea pig cerebral cortex adenylate cyclase by histamine mediated by both H1 and H2 receptors; type: functional, tissue-based, Cavia porcellus
Outline: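 Adenylate cyclase preparation from guinea pig cerebral cortex, activated by histamine (acting via H1 + H2 receptors). Percent inhibition is measured in triplicate over a wide concentration range, and IC50 is calculated from those data. Psychoyos procedure.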

Rattus norvegicus [14] = assay: In vivo determination of MHPG-SO4 level in rat whole brain at a dose 0 mg/kg intraperitoneal administration; type: functional; outline: as §2
Mus musculus [15] = assay: In vivo central presynaptic alpha-blockade using [3H]rauwolscine in mice (injected iv 20 min later and the mice were sacrificed at 35 min); type: functional; settings: read-out: ID50 (the source's name)
Outline: (§5)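 Mice get test drug or vehicle ip at zero time, then [3H]rauwolscine iv 20 min later, and are sacrificed at 35 min. Displacement is measured in mouse forebrain. […] ID50 and 95% confidence limits follow the Granat method.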

Mus musculus [16] = assay: In vivo Antagonism (ip) of 0.1 mg/kg clonidine-induced analgesia (po) determined in phenylquinone-induced writhing assay at 10 mg/kg dose; the ratio being 4/10; type: functional, organism-based; outline: as §1
Mus musculus [17] = assay: Central presynaptic alpha-blockade using [3H]rauwolscine (injected iv 20 min later and the mice were sacrificed at 35 min) (in vivo);value ranges between (1.2-5.9); type: functional; settings: read-out: ID50 (the source's name); outline: as §5
[18] = biological target: serotonin (5-HT) receptor (Bos taurus); assay: In vitro binding affinity of serotonin receptor by interacting with high affinity, [3H]serotonin from calf caudate nucleus
Rattus norvegicus [19] = assay: In vivo determination of MHPG-SO4 level in rat whole brain at a dose 30 mg/kg ip administration; type: functional; settings: route intraperitoneal; outline: as §3
Mus musculus [20] = assay: In vivo central presynaptic alpha-blockade using [3H]rauwolscine (injected iv 20 min later and the mice were sacrificed at 35 min); settings: read-out: ID50
Rattus norvegicus [21] = assay: In vivo determination of MHPG-SO4 level in rat whole brain at a dose 0 mg/kg ip administration; type: functional; settings: route intraperitoneal; outline: as §3
[22] = as §4

Sequence of Histamine H2 receptor (P47747 whole entry): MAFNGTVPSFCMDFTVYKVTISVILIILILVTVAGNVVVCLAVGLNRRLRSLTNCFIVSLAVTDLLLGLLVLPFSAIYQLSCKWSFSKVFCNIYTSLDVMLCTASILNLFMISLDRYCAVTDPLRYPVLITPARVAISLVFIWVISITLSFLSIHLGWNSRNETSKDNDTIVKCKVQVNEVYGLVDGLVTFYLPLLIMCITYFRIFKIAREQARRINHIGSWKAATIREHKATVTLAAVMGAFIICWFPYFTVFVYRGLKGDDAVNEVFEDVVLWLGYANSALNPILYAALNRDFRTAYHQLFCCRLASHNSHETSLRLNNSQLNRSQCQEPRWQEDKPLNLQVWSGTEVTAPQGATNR

## CN1CCN2c3ccccc3Cc3ccsc3C2C1 (stereo unspecified)
Mus musculus [1]
  Antagonism: Partially active
[2]
  IC50: 3 nM
Rattus norvegicus [3]
  MHPG_SO4: 0.15 µg/g
Histamine H2 receptor
  IC50: 19000 nM
Rattus norvegicus [4]
  Control: 245%
[5]
  IC50: 1400 nM
Rattus norvegicus [6]
  Control: 191%
Rattus norvegicus [7]
  MHPG SO4: 0.21 µg/g
Rattus norvegicus [8]
  MHPG SO4: 0.27 µg/g
Mus musculus [9]
  Duration: 185 s
[10]
  IC50: 500 nM
Rattus norvegicus [11]
  Control: 136%
[12]
  IC50: 3 nM
[13]
  IC50: 280 nM
Rattus norvegicus [14]
  MHPG_SO4: 0.11 µg/g
Mus musculus [15]
  ED50: 3.3 mg/kg

## CN1CCN2c3ccccc3Cc3sccc3C2C1 (stereo unspecified)
[2]
  IC50: 3 nM
Histamine H2 receptor
  IC50: 7200 nM
Mus musculus [16]
  Antagonism: Partially active
[5]
  IC50: 300 nM
Mus musculus [17]
  ED50: 2.7 mg/kg
[18]
  IC50: 100 nM
[12]
  IC50: 2 nM
[13]
  IC50: 90 nM

## CN1CCN2c3ccccc3Cc3ccccc3C2C1.Cl (stereo unspecified) [MIANSERIN HYDROCHLORIDE]
Histamine H2 receptor
  IC50: 3800 nM
Rattus norvegicus [4]
  Control: 180%
Rattus norvegicus [19]
  MHPG SO4: 0.19 µg/g
Mus musculus [20]
  ED50: 3.7 mg/kg
Rattus norvegicus [21]
  MHPG_SO4: 0.11 µg/g
Mus musculus [9]
  Duration: 186 s
[22]
  IC50: 190 nM
